Assay results from different studies.
Compare with care: the assays were run in different laboratories.
gag-pol reverse transcriptase: Gag-Pol polyprotein, reverse transcriptase (gag-pol, Human immunodeficiency virus 1, UniProt P03366)
OPRD1: Delta-type opioid receptor (OPRD1, Homo sapiens, UniProt P41143)
gyrA: DNA gyrase subunit A (gyrA, Escherichia coli K-12, UniProt P0AES4)

For Cc1cc(C)cc(S(=O)(=O)c2c(C(=O)NCCCNS(=O)(=O)c3ccccc3F)[nH]c3ccc(Cl)cc23)c1, the IC50 was 76 nM (gag-pol reverse transcriptase; enzyme activity; inhibitor; ELISA).
For O[C@@H]1[C@H](O)[C@@H]2C[C@@H]2[C@H]1n1cnc2c(NCCc3ccccc3)nc(C#Cc3ccccc3)nc21, the Ki was over 10 µM (OPRD1; ligand displacement; radioligand).
Cc1ccc(S(=O)(=O)NCCCCCNC(=O)c2[nH]c3ccc(Cl)cc3c2S(=O)(=O)c2cc(C)cc(C)c2)cc1 gave an IC50 of 130 nM (gag-pol reverse transcriptase; enzyme activity; inhibitor; ELISA).
The IC50 of CC(C)Oc1c(-n2cc(-c3ccc(NC(=O)C(CC(N)=O)NC(=O)c4ccc(NC(=O)c5ccc(C#N)cc5)cc4)cc3)nn2)ccc(C(=O)Nc2ccc(C(=O)O)cc2)c1O (stereo not shown) is reported as 1500 nM (gyrA; enzyme activity; inhibitor).
For Cc1cnc(-c2ccc(-c3ccc(NC(=O)Nc4c(F)cc(F)cc4F)cc3F)c3c2C(=O)NC3)[nH]1, the Kd was 0.3 nM (STE20-like serine/threonine-protein kinase (SLK, Homo sapiens, UniProt Q9H2G2); binding; competition with immobilised ligand).
CCn1c(-c2nc3ccc(C(=O)N4CCCC(N)C4)cc3n2C)cc2ccccc21 (stereo not shown) gave an EC50 of over 50100 nM (5-hydroxytryptamine receptor 3A (HTR3A, Homo sapiens, UniProt P46098); calcium signal; agonist).
Cc1cc(C)cc(S(=O)(=O)c2c(C(=O)NCCCCCNS(=O)(=O)c3cccnc3)[nH]c3ccc(Cl)cc23)c1 gave an IC50 of 95 nM (gag-pol reverse transcriptase; enzyme activity; inhibitor; ELISA).
With O[C@@H]1[C@H](O)[C@@H]2C[C@@H]2[C@H]1n1cnc2c(NCc3cccc(Cl)c3)ncnc21 the Ki was over 10 µM (OPRD1; ligand displacement; radioligand).
With CC(C)Oc1c(NC(=O)c2ccc(NC(=O)[C@H](CC(N)=O)NC(=O)c3ccc(NC(=O)Cc4ccc(C#N)cc4)cc3)cc2)ccc(C(=O)Nc2ccc(C(=O)O)cc2)c1O the IC50 was 16300 nM (gyrA; enzyme activity; inhibitor).
CNC(=O)[C@@]12C[C@@H]1[C@@H](n1cnc3c(NC)cc(C#Cc4ccc(Cl)s4)nc31)[C@H](O)[C@@H]2O gave a Ki of over 10 µM (OPRD1; ligand displacement; radioligand).
Cc1cc(C)cc(S(=O)(=O)c2c(C(=O)NCCCCNS(=O)(=O)c3ccc(Br)cc3)[nH]c3ccc(Cl)cc23)c1 gave an IC50 of 150 nM (gag-pol reverse transcriptase; enzyme activity; inhibitor; ELISA).
CO[C@@H](C(N)=O)[C@H](NC(=O)c1ccc(NC(=O)c2ccc(C#N)cc2)cc1)C(=O)Nc1ccc(C(=O)Nc2ccc(C(=O)Nc3ccc(C(=O)O)cc3)c(O)c2OC(C)C)cc1 has an IC50 of 400 nM (gyrA; enzyme activity; inhibitor).
For CNc1nc(C#Cc2ccc(Cl)s2)nc2c1ncn2[C@H]1[C@H](O)[C@H](O)[C@]2(C(=O)OC(C)C)C[C@H]12, the Ki was over 10 µM (OPRD1; ligand displacement; radioligand).
The IC50 of CC(C)Oc1c(NC(=O)c2ccc(NC(=O)[C@H](CC(N)=O)NC(=O)c3ccc(NC(=O)c4ccc([N+](=O)[O-])c(OC(C)C)c4O)cc3)cc2)ccc(C(=O)Nc2ccc(C(=O)O)cc2)c1O is reported as over 50000 nM (gyrA; enzyme activity; inhibitor).
With O[C@@H]1[C@H](O)[C@@H]2C[C@@H]2[C@H]1n1cnc2c(NCC(c3ccccc3)c3ccccc3)nc(C#Cc3ccccc3)nc21 the Ki was over 10 µM (OPRD1; ligand displacement; radioligand).
N#Cc1ccc(Nc2nc(N)cc(Oc3ccc(-c4ccc(C#N)cc4)cc3Cl)n2)cc1 has an IC50 of 30 nM (gag-pol reverse transcriptase; enzyme activity; inhibitor).
The Ki of CNc1nc(C#Cc2ccc(Cl)s2)nc2c1ncn2[C@H]1[C@H](O)[C@H](O)[C@]2(C(=O)NCCN)C[C@H]12 is reported as over 10 µM (OPRD1; ligand displacement; radioligand).
Cc1cc(C)cc(S(=O)(=O)c2c(C(=O)NCCCNS(=O)(=O)c3ccc(C#N)cc3)[nH]c3ccc(Cl)cc23)c1 gave an IC50 of 100 nM (gag-pol reverse transcriptase; enzyme activity; inhibitor; ELISA).
For N#Cc1ccc(Nc2nc(N)cc(Oc3c(F)cc(-c4ccccc4)cc3F)n2)cc1, the IC50 was 70 nM (gag-pol reverse transcriptase; enzyme activity; inhibitor).
CC(C)Oc1c(NC(=O)c2ccc(NC(=O)[C@H](CC(N)=O)NC(=O)c3ccc(-c4nn[nH]c4-c4ccc(C#N)cc4)cc3)cc2)ccc(C(=O)Nc2ccc(C(=O)O)cc2)c1O gave an IC50 of over 50000 nM (gyrA; enzyme activity; inhibitor).
With CNC(=O)[C@@]12C[C@@H]1[C@@H](n1cnc3c(NC)nc(C#Cc4ccc(Br)s4)nc31)[C@H](O)[C@@H]2O the Ki was over 10 µM (OPRD1; ligand displacement; radioligand).
The IC50 of Cc1ccc(S(=O)(=O)NCCCCNC(=O)c2[nH]c3ccc(Cl)cc3c2S(=O)(=O)c2cc(C)cc(C)c2)cc1 is reported as 140 nM (gag-pol reverse transcriptase; enzyme activity; inhibitor; ELISA).
Cc1cc(C#N)ccc1C(=O)Nc1ccc(C(=O)N[C@@H](CC(N)=O)C(=O)Nc2ccc(C(=O)Nc3ccc(C(=O)Nc4ccc(C(=O)O)cc4)c(O)c3OC(C)C)cc2)cc1 gave an IC50 of 1700 nM (gyrA; enzyme activity; inhibitor).
Cc1cc(C)cc(S(=O)(=O)c2c(C(=O)NCCCCCNS(=O)(=O)c3ccc(C#N)cc3)[nH]c3ccc(Cl)cc23)c1 has an IC50 of 160 nM (gag-pol reverse transcriptase; enzyme activity; inhibitor; ELISA).
CC1=C(/C=C/C2=CCC[C@]3(C)[C@@H]([C@H](C)CCCC(C)(C)O)CC[C@@H]23)C[C@@H](O)CC1 gave an EC50 of 10 to 100 nM (Oxysterols receptor LXR-alpha (NR1H3, Homo sapiens, UniProt Q13133); coactivator recruitment; agonist; TR-FRET).
